Measured values taken from ChEMBL document CHEMBL5653631, “A Potent and Selective ULK1 Inhibitor Suppresses Autophagy and Sensitizes Cancer Cells to Nutrient Stress” (iScience, 2018).
Blank lines part the entries; values can stand above or below the molecule they belong to. Calls of active or inactive are those of the source. No cut-off for these calls is given here.

What was measured:
[1] = molecular target: Dual specificity mitogen-activated protein kinase kinase 2 (Homo sapiens) (UniProt P36507); test: Inhibition of human recombinant MAP2K2 at 500 nM related to control ULK1
Dual specificity mitogen-activated protein kinase kinase 2 (Homo sapiens), sequence (P36507 whole entry): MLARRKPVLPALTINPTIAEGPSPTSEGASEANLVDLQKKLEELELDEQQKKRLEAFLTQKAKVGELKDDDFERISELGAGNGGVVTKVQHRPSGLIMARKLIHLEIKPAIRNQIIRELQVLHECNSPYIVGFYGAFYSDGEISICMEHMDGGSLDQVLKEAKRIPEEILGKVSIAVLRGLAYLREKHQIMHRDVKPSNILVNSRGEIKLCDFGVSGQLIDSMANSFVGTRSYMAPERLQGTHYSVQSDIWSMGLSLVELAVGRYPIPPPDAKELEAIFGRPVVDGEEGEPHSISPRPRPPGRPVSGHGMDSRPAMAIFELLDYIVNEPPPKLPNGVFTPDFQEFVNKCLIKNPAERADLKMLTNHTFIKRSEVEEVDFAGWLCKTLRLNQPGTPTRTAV

[2] = molecular target: T1, SNF-related serine/threonine-protein kinase (Homo sapiens) (UniProt Q9NRH2); test: Inhibition of human recombinant SNRK at 500 nM related to control ULK1
T1 sequence (whole entry): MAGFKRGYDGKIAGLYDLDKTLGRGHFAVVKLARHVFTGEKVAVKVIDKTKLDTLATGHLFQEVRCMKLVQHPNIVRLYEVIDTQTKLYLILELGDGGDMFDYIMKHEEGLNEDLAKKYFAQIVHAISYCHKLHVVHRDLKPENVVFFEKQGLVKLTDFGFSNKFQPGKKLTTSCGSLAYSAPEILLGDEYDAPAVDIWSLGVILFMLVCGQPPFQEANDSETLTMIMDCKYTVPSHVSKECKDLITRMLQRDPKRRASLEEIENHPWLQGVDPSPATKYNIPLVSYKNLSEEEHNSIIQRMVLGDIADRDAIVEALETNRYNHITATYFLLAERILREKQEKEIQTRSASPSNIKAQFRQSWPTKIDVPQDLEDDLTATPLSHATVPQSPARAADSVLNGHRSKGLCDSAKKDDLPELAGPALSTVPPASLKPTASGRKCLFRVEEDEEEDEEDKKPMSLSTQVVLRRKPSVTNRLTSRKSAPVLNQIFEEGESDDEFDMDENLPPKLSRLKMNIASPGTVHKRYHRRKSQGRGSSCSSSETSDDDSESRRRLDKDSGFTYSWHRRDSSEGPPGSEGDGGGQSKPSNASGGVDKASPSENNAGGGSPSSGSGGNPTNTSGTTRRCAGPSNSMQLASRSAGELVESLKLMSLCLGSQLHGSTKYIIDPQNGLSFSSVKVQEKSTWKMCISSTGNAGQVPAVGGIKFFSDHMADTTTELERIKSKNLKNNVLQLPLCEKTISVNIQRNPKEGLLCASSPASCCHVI

[3] = molecular target: Calcium/calmodulin-dependent protein kinase type 1B (Homo sapiens) (UniProt Q6P2M8); test: Inhibition of human recombinant CaMK1b at 500 nM in presence of ATP by radiometric assay relative to control
Calcium/calmodulin-dependent protein kinase type 1B (Homo sapiens), sequence (Q6P2M8 whole entry): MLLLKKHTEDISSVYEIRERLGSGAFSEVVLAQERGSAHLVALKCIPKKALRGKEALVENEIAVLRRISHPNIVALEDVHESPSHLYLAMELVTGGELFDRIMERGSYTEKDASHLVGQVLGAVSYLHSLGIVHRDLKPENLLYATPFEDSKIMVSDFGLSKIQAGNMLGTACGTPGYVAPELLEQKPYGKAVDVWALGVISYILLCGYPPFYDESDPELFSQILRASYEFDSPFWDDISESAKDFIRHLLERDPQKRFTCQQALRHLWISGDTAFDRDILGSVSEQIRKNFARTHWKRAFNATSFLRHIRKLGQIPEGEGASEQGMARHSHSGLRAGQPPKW

[4] = molecular target: Serine/threonine-protein kinase PAK 5 (Homo sapiens) (UniProt Q9P286); test: Inhibition of human recombinant PAK5 at 15 nM in presence of ATP by radiometric assay relative to control
Serine/threonine-protein kinase PAK 5 (Homo sapiens), sequence (Q9P286 whole entry, looked up): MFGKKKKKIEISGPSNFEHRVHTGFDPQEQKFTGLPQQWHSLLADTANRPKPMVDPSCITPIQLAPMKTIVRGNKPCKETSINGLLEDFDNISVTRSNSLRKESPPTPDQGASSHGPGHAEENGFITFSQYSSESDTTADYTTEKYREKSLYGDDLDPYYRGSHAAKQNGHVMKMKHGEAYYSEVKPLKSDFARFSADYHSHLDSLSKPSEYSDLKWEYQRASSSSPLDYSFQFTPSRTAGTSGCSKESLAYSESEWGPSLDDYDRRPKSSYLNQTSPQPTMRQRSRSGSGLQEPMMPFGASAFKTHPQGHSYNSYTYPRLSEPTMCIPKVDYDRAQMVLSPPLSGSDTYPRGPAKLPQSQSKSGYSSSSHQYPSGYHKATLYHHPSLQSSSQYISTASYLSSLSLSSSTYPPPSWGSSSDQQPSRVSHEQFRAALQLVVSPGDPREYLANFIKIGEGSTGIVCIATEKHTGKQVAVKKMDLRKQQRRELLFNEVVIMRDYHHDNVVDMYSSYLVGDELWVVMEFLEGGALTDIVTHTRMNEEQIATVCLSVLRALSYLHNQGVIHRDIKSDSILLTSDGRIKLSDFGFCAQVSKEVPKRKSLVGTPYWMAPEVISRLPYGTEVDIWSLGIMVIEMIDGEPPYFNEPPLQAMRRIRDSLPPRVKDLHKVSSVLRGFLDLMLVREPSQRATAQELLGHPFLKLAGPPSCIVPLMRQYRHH

[5] = molecular target: Serine/threonine-protein kinase 35 (Homo sapiens) (UniProt Q8TDR2); test: Inhibition of human recombinant CLIK1 at 15 nM related to control ULK1
Serine/threonine-protein kinase 35 (Homo sapiens), sequence (Q8TDR2 whole entry): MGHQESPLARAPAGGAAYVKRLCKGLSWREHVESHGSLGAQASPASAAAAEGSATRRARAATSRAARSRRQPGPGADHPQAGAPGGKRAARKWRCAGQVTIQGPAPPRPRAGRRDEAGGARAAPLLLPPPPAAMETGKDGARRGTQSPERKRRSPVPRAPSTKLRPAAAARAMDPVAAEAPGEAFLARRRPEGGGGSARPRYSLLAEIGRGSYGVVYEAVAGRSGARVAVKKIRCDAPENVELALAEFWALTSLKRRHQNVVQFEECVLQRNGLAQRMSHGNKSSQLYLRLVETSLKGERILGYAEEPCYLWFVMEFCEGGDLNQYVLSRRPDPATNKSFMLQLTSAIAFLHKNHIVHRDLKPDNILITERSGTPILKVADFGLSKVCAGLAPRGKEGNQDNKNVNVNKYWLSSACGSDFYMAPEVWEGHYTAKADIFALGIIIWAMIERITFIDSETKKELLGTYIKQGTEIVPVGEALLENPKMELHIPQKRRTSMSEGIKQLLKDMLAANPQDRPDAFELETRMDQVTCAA

[6] = molecular target: T2, NUAK family SNF1-like kinase 2 (Homo sapiens) (UniProt Q9H093); test: Inhibition of human recombinant NuaK2 at 15 nM in presence of ATP by radiometric assay relative to control
T2 sequence (whole entry): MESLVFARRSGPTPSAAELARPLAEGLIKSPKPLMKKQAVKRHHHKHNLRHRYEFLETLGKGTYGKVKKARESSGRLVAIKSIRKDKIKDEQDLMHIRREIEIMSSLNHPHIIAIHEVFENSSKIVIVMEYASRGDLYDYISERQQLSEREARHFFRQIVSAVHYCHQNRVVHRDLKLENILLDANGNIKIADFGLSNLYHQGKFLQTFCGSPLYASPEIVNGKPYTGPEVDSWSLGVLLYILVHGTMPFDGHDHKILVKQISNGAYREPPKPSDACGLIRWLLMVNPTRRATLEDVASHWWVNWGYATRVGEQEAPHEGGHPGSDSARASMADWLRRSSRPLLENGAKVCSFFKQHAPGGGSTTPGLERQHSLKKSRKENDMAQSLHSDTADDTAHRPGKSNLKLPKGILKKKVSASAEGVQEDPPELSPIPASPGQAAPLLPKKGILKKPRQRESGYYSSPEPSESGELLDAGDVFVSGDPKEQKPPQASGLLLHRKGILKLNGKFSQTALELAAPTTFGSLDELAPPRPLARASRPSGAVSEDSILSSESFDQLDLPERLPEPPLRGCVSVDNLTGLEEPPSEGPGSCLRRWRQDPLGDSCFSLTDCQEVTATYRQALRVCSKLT

U2OS = test: Inhibition of autophagy in human U2OS cells assessed as ATG12-positive puncta formation at 5 uM incubated for 2.5 hrs in presence of AZD8055 by Fluorescent microscopy based analysis; format: functional, cell-based
Outline: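 U2OS cells treated 2.5 hr with vehicle or 100 nM AZD8055, with or without 5 μM inhibitor; fixed and immunostained for endogenous ATG12; ATG12-positive puncta (phagophores) assessed by fluorescence microscopy.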

[7] = molecular target: Mast/stem cell growth factor receptor Kit (Homo sapiens) (UniProt P10721); test: Inhibition of human recombinant KIT at 40 nM related to control ULK1
Mast/stem cell growth factor receptor Kit (Homo sapiens), sequence (P10721 whole entry): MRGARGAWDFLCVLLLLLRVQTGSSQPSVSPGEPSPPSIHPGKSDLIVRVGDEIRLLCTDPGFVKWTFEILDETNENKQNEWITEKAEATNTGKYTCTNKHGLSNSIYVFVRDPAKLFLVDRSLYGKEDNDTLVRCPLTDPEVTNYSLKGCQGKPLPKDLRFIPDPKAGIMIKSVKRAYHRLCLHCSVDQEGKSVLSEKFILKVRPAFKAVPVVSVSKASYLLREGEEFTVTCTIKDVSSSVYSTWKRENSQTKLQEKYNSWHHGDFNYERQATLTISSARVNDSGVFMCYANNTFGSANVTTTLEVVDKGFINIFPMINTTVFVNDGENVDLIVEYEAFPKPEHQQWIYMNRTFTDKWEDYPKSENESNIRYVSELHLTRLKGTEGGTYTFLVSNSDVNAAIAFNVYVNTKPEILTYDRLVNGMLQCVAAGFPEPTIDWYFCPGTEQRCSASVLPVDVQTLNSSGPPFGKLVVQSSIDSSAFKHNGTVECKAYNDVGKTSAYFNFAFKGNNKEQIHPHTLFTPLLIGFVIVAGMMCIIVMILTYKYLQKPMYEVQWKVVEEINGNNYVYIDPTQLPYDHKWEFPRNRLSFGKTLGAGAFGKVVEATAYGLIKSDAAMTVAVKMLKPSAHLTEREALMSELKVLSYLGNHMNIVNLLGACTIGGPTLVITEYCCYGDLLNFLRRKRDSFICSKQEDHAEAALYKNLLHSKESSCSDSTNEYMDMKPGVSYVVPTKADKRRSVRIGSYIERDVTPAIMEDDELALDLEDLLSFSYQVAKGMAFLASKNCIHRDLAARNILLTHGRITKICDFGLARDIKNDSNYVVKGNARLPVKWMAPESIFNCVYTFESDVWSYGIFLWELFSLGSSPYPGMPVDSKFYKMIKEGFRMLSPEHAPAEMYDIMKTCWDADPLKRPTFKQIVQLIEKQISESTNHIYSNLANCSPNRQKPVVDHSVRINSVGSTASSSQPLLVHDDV

[8] = molecular target: Proto-oncogene tyrosine-protein kinase Src (Homo sapiens) (UniProt P12931); test: Inhibition of human recombinant SRC at 40 nM related to control ULK1
Proto-oncogene tyrosine-protein kinase Src (Homo sapiens), sequence (P12931 2-536 limits assumed): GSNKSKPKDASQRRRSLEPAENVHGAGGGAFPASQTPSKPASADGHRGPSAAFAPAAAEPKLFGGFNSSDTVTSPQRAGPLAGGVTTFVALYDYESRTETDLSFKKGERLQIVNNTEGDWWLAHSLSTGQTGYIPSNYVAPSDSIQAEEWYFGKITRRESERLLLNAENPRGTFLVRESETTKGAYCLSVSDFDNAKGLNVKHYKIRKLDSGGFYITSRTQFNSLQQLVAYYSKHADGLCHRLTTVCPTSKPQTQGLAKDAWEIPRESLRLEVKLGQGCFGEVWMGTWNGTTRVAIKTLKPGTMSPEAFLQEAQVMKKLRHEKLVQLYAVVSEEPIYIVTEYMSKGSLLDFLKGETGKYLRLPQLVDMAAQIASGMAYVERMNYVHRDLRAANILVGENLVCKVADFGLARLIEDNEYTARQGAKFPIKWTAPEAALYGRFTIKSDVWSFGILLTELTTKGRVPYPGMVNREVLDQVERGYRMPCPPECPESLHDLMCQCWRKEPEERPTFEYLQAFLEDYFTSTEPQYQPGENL

fold change (FC) [1]: 0
fold change (FC) [2]: 0
inhibition [3]: 0%
SMILES: CNC(=O)c1ccccc1Oc1nc(Nc2cc(OC)c(OC)c(OC)c2)ncc1Br

inhibition [4]: 0%
fold change (FC) [5]: 0.1
inhibition [6]: 18%
SMILES: CC(C)[C@H](NC(=O)c1cc(-c2cnn3cc(-c4ccc(OCCN5CCCCC5)cc4)cnc23)cs1)C(F)(F)F

fold change (FC) [7]: 0
fold change (FC) [8]: 0.03
SMILES: O=C(N[C@@H](C1CC1)C(F)(F)F)c1cc(-c2cnn3cc(-c4ccc(F)cc4)cnc23)cs1
inhibition (U2OS): Active
